pKd: −log10 of the molar value. The source made the active and inactive calls. The calls are words filed in the database; no cut-off is given here.
What was measured:
[1] = molecular target: T1, Toll-like receptor 8 (Homo sapiens, UniProt Q9NR97); assay: Binding affinity to human TLR8 ectodomain by isothermal titration calorimetry
T1 sequence (Q9NR97 whole entry): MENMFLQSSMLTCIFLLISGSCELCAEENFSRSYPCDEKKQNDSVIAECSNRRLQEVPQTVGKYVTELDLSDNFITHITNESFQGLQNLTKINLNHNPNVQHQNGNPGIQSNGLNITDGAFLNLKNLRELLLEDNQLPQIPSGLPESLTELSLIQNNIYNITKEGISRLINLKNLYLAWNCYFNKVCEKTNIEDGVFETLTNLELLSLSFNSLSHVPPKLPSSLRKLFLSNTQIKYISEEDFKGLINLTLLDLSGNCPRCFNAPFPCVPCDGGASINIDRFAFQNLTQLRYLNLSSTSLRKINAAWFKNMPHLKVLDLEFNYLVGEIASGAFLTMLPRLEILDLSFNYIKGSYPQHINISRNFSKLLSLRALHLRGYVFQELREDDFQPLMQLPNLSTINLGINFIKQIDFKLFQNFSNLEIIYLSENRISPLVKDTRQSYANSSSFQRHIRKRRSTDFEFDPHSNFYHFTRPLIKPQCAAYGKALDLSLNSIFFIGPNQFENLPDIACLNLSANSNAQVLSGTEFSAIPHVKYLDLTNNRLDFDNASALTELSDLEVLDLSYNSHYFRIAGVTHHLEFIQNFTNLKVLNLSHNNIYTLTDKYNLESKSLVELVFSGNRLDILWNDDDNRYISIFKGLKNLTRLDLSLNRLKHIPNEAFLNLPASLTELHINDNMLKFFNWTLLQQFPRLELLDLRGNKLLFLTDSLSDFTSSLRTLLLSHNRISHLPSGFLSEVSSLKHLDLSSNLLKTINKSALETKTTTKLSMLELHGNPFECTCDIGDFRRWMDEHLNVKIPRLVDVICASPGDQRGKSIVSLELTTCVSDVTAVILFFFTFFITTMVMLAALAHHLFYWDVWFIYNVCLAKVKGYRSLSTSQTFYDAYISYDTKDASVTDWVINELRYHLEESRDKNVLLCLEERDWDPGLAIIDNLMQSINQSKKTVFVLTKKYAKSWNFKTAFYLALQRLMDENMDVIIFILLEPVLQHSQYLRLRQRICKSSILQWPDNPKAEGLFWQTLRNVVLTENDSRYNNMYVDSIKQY
Method in brief: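 ITC at 298 K in 25 mM MES pH 5.5, 0.20 M NaCl, 5% DMSO. The protein was the human TLR8 ectodomain (residues 27–827). 100 µM compound was titrated into 10 µM hTLR8 as one 0.4 µL injection followed by 18 × 2 µL injections, 120 s apart. Integrated peaks were fitted for Kd.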

[2] = molecular target: TLR2/TLR6 (Homo sapiens) (UniProt O60603+Q9Y2C9); assay: Inhibition of human TLR2/6 expressed in HEK-Blue cells assessed as inhibition of Pam2CSK4-induced NF-kappaB activation at 20 uM measured after 24 hrs by quanti-blue based SEAP reporter gene assay; assay type: cell-based
Method in brief: (§1)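 HEK-Blue SEAP format: 4 × 10⁴ cells/well in DMEM with ligand plus compound, 24 h at 37 °C. Supernatant mixed with QUANTI-Blue up to 1 h, then A620 read. Ligands: Pam3CSK4 100 ng/mL (TLR1/2), Pam2CSK4 100 ng/mL (TLR2/6), poly(I:C) 5 µg/mL (TLR3), LPS 20 ng/mL (TLR4), flagellin 50 ng/mL (TLR5), R848 1 µg/mL (TLR7), R848 2 µg/mL (TLR8), ODN2006 0.5 µM (TLR9). Mean ± s.d.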

[3] = molecular target: T2, Toll-like receptor 8 (Homo sapiens) (UniProt Q9NR97); assay: Inhibition of TLR8 in human monocytes assessed as reduction in R848-induced p65 nuclear translocation up to 5 uM measured after 2 hrs by Western blot analysis; assay type: cell-based
T2 sequence (whole entry): T1 sequence (Q9NR97 whole entry)
Method in brief: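 Monocyte cell lines, 2 × 10⁶/well, differentiated with PMA 100 ng/mL for 24 h. After washes, cells in unsupplemented RPMI received R848 1 µg/mL with varying compound concentrations for 2 h. Nuclear/cytoplasmic fractions extracted and resolved on 10% SDS-PAGE. Blots probed for p65, TRAF3 and p-IRAK4 (1:1000); lamin A/C (nuclear) and β-actin (cytoplasmic) as loading controls.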

[4] = molecular target: T3, Toll-like receptor 9 (Homo sapiens) (UniProt Q9NR96); assay: Inhibition of human TLR9 expressed in HEK-Blue cells assessed as inhibition of ODN2006-induced NF-kappaB activation at 20 uM measured after 24 hrs by quanti-blue based SEAP reporter gene assay; assay type: cell-based; method in brief: as §1
T3 sequence (whole entry): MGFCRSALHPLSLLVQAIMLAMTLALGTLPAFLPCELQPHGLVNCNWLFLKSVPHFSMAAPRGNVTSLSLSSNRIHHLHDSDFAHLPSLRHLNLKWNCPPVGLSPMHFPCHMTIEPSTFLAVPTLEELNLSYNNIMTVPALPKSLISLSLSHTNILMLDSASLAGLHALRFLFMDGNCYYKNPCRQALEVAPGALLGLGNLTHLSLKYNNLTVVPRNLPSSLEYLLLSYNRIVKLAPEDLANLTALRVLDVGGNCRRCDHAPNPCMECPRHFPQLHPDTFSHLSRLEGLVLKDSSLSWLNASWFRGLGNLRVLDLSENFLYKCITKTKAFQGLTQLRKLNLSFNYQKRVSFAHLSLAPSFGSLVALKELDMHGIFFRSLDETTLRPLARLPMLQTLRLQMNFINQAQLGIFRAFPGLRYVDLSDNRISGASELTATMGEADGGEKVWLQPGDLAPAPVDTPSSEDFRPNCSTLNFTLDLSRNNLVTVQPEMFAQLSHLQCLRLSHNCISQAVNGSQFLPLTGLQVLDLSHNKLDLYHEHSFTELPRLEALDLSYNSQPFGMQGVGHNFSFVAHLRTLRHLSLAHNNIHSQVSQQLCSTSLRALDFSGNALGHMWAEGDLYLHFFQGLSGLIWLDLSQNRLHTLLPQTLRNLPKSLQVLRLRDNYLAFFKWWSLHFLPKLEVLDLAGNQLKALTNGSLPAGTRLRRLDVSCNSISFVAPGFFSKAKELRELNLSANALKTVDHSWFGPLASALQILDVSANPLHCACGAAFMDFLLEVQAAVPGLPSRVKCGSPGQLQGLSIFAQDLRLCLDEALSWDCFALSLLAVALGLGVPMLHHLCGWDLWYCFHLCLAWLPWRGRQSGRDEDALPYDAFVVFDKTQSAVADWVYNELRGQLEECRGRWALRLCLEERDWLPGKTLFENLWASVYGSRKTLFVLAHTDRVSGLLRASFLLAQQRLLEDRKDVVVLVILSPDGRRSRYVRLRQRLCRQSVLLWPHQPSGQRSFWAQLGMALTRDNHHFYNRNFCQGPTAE

[5] = molecular target: Toll-like receptor 3 (Homo sapiens) (UniProt O15455); assay: Inhibition of human TLR3 expressed in HEK-Blue cells assessed as inhibition of poly(I/C)-induced NF-kappaB activation at 20 uM measured after 24 hrs by quanti-blue based SEAP reporter gene assay; assay type: cell-based; method in brief: as §1
Toll-like receptor 3 (Homo sapiens), sequence (O15455 whole entry): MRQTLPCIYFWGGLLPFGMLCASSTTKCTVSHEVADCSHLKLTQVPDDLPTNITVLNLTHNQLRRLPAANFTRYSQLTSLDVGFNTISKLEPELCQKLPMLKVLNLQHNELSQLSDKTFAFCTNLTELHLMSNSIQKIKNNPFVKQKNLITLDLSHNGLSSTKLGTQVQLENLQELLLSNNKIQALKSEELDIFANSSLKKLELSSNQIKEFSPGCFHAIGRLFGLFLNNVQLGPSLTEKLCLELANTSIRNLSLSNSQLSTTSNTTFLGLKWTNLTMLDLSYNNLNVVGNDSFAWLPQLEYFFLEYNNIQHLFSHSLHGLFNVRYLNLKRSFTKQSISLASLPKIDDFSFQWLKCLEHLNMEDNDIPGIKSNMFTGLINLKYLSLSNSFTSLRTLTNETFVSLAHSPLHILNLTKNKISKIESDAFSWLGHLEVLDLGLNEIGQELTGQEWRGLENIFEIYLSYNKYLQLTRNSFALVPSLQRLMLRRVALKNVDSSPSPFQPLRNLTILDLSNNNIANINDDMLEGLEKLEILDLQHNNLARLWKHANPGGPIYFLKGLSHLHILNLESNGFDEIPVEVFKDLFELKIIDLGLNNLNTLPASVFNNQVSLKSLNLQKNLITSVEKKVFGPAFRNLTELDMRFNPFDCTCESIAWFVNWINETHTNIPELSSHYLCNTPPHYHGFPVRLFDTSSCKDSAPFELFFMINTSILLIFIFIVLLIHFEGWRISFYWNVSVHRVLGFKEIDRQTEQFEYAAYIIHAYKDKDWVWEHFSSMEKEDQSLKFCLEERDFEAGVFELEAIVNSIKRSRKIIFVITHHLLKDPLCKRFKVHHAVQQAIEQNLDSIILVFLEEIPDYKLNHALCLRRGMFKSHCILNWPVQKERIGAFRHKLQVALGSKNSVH

pKd [1]: 6.65
inhibition [2]: inactive
inhibition [3]: Active
inhibition [4]: inactive
inhibition [5]: inactive
SMILES: CSc1nnc(CCCO)n1-c1cc(C)c(C)c(C)c1

— ChEMBL document CHEMBL4354873, “Rationally Designed Small-Molecule Inhibitors Targeting an Unconventional Pocket on the TLR8 Protein-Protein Interface” (J Med Chem, 2020)
